Source: ChEMBL document CHEMBL1144439, “A novel class of in vivo active anticancer agents: achiral seco-amino- and seco-hydroxycyclopropylbenz[e]indolone (seco-CBI) analogues of the duocarmycins and CC-1065” (J Med Chem, 2005)
Values belong to the molecule of their own block, whether it stands above or below them.

How the values were obtained:
[1] = Concentration required to kill 50% of human U-251 CNS cancer cells; format: functional
In short: (§1)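 NCI 60-cell human cancer panel run at the National Cancer Institute. Cells exposed to compound for 48 h, with a sulforhodamine B read-out.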

HOP-62 = assay: Concentration required to kill 50% of human HOP-62 non-small cell lung cancer cells; format: functional
In short: (§2)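 NCI 60-cell-line human tumour panel. Continuous 48 h drug exposure, then sulforhodamine B assay for cell viability. […] GI50 and TGI are generated from the same curves.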

CAKI-1 = assay: Concentration required to kill 50% of human CAKI-1 renal cancer cells; format: functional; in short: as §2
NCI-H23 = assay: Concentration required to kill 50% of human NCI-H23 non-small cell lung cancer cells; format: functional; in short: as §2
OVCAR-3 = assay: Concentration required to kill 50% of human OVCAR-3 ovarian cancer cells; format: functional; in short: as §2
MDA-MB-231 = assay: Concentration required to kill 50% of human MDA-MB-231/ATCC breast cancer cells; format: functional; in short: as §2
L1210 = assay: The concentration required for inhibiting the growth of the murine L1210 leukemia cells by 50%; format: functional, cell-based; conditions: Mus musculus
In short: (§3)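 MTT growth inhibition in murine lines grown in DMEM with 10% FBS, HEPES, glutamine, pen/strep at 37 °C, 5% CO2. Seeded 80 000 cells/well, continuous drug exposure (DMSO stock diluted in DMEM) for 72 h, quadruplicate wells per concentration. MTT added for 4 h, formazan dissolved in acid 2-propanol, read at 570 nm (reference 630 nm). IC50 extrapolated from averaged absorbance curves.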

SNB-19 = assay: Concentration required to kill 50% of human SNB-19 CNS cancer cells; format: functional; in short: as §2
OVCAR-4 = assay: Concentration required to kill 50% of human OVCAR-4 ovarian cancer cells; format: functional; in short: as §2
PC-3 = assay: Concentration required to kill 50% of human PC-3 prostate cancer cells; format: functional; in short: as §2
SK-MEL-2 = assay: Concentration required to kill 50% of human SK-MEL-2 melanoma cells; format: functional; in short: as §2
[2] = Concentration required to kill 50% of human RPMI-8226 leukemia cells; format: functional; in short: as §2
COLO 205 = assay: Concentration required to kill 50% of human COLO 205 colon cancer cells; format: functional; in short: as §2
SF-268 = assay: Concentration required to kill 50% of human SF-268 CNS cancer cells; format: functional; in short: as §2
SN12C = assay: Concentration required to kill 50% of human SN12C renal cancer cells; format: functional; in short: as §2
RXF 393 = assay: Concentration required to kill 50% of human RXF 393 renal cancer cells; format: functional; in short: as §2
TK-10 = assay: Concentration required to kill 50% of human TK-10 renal cancer cells; format: functional; in short: as §1
NCI-H226 = assay: Concentration required to kill 50% of human NCI-H226 non-small cell lung cancer cells; format: functional; in short: as §2
HT-29 = assay: Concentration required to kill 50% of human HT-29 colon cancer cells; format: functional; in short: as §2
NCI-H460 = assay: Concentration required to kill 50% of human NCI-H460 non-small cell lung cancer cells; format: functional; in short: as §2
SK-OV-3 = assay: Concentration required to kill 50% of human SK-OV-3 ovarian cancer cells; format: functional; in short: as §2
HCC 2998 = assay: Concentration required to kill 50% of human HCC2998 colon cancer cells; format: functional; in short: as §2
SNB-75 = assay: Concentration required to kill 50% of human SNB-75 CNS cancer cells; format: functional; in short: as §2
MOLT-4 = assay: Concentration required to kill 50% of human MOLT-4 leukemia cells; format: functional; in short: as §2
HCT-116 = assay: Concentration required to kill 50% of human HCT116 colon cancer cells; format: functional; in short: as §2
Hs-578T = assay: Concentration required to kill 50% of human Hs 578.T breast cancer cells; format: functional; in short: as §2
A498 = assay: Concentration required to kill 50% of human A-498 renal cancer cells; format: functional; in short: as §2
UO-31 = assay: Concentration required to kill 50% of human UO-31 renal cancer cells; format: functional; in short: as §1
NCI-H322M = assay: Concentration required to kill 50% of human NCI-H322M non-small cell lung cancer cells; format: functional; in short: as §2
IGROV-1 = assay: Concentration required to kill 50% of human IGROV1 ovarian cancer cells; format: functional; in short: as §2
SF-295 = assay: Concentration required to kill 50% of human SF-295 CNS cancer cells; format: functional; in short: as §2
MCF7S = assay: Concentration required to kill 50% of human MCF-7 breast cancer cells; format: functional; in short: as §2
786-0 = assay: Concentration required to kill 50% of human 786-0 renal cancer cells; format: functional; in short: as §2
HOP-92 = assay: Concentration required to kill 50% of human HOP-92 non-small cell lung cancer cells; format: functional; in short: as §2
K562 [3] = assay: The concentration required for inhibiting the growth of the human K562 chronic myeloid leukemia cells by 50%; format: functional, cell-based
In short: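 Drug exposure was […] in the dark, then cells were washed and plated at 10⁴ cells/well, eight wells per sample, and incubated 4 days. MTT was added for 5 h, formazan dissolved in DMSO and read at 550 nm.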

HL-60 = assay: Concentration required to kill 50% of human HL-60 leukemia cells; format: functional; in short: as §2
LOX IMVI = assay: Concentration required to kill 50% of human LOX IMVI melanoma cells; format: functional; in short: as §2
EKVX = assay: Concentration required to kill 50% of human EKVX non-small cell lung cancer cells; format: functional; in short: as §2
BT-549 = assay: Concentration required to kill 50% of human BT-549 breast cancer cells; format: functional; in short: as §2
KM12 = assay: Concentration required to kill 50% of human KM12 colon cancer cells; format: functional; in short: as §2
Malme-3M = assay: Concentration required to kill 50% of human MALME-3M melanoma cells; format: functional; in short: as §2
[4] = The concentration required for inhibiting the growth of the murine B16-F0 melanoma cells by 50%; format: functional; conditions: Mus musculus, B16F0; in short: as §3
SK-MEL-28 = assay: Concentration required to kill 50% of human SK-MEL-28 melanoma cells; format: functional; in short: as §2
NCI/ADR-RES = assay: Concentration required to kill 50% of human NCI/ADR-RES breast cancer cells; format: functional; in short: as §2
OVCAR-5 = assay: Concentration required to kill 50% of human OVCAR-5 ovarian cancer cells; format: functional; in short: as §2
A549 = assay: Concentration required to kill 50% of human A549/ATCC non-small cell lung cancer cells; format: functional; in short: as §2
MDA-N = assay: Concentration required to kill 50% of human MDA-N breast cancer cells; format: functional; in short: as §2
DU-145 = assay: Concentration required to kill 50% of human DU-145 prostate cancer cells; format: functional; in short: as §2
HCT-15 = assay: Concentration required to kill 50% of human HCT-15 colon cancer cells; format: functional; in short: as §2
SW-620 = assay: Concentration required to kill 50% of human SW-620 colon cancer cells; format: functional; in short: as §2
[5] = Concentration required to kill 50% of human T-47D breast cancer cells; format: functional, Cancer cell lines; in short: as §1
SK-MEL-5 = assay: Concentration required to kill 50% of human SK-MEL-5 melanoma cells; format: functional; in short: as §2
NCI-H522 = assay: Concentration required to kill 50% of human NCI-H522 non-small cell lung cancer cells; format: functional; in short: as §2
K562 [6] = assay: Concentration required to kill 50% of human K-562 leukemia cells; format: functional; in short: as §2
ACHN = assay: Concentration required to kill 50% of human ACHN renal cancer cells; format: functional; in short: as §2
UACC-62 = assay: Concentration required to kill 50% of human UACC-62 melanoma cells; format: functional; in short: as §1
OVCAR-8 = assay: Concentration required to kill 50% of human OVCAR-8 ovarian cancer cells; format: functional; in short: as §2
SF-539 = assay: Concentration required to kill 50% of human SF-539 CNS cancer cells; format: functional; in short: as §2

Structure (SMILES): COc1cc2cc(C(=O)Nc3cc(N)c4ccccc4c3CCCl)[nH]c2c(OC)c1OC [CENTANAMYCIN]
- Log 10 LC50 [1]: -5.21
- Log 10 LC50 (HOP-62): >-4.3
- Log 10 LC50 (CAKI-1): >-4.3
- Log 10 LC50 (NCI-H23): -5.07
- Log 10 LC50 (OVCAR-3): >-4.3
- Log 10 LC50 (MDA-MB-231): -4.58
- IC50 (L1210): 180 nM
- Log 10 LC50 (SNB-19): >-4.3
- Log 10 LC50 (OVCAR-4): >-4.3
- Log 10 LC50 (PC-3): -4.81
- Log 10 LC50 (SK-MEL-2): -6.74
- Log 10 LC50 [2]: >-4.3
- Log 10 LC50 (COLO 205): -4.69
- Log 10 LC50 (SF-268): >-4.3
- Log 10 LC50 (SN12C): -5.65
- Log 10 LC50 (RXF 393): -6.86
- Log 10 LC50 (TK-10): -4.33
- Log 10 LC50 (NCI-H226): >-4.3
- Log 10 LC50 (HT-29): -4.41
- Log 10 LC50 (NCI-H460): -4.81
- Log 10 LC50 (SK-OV-3): >-4.3
- Log 10 LC50 (HCC 2998): -6.65
- Log 10 LC50 (SNB-75): -5.78
- Log 10 LC50 (MOLT-4): >-4.3
- Log 10 LC50 (HCT-116): -4.67
- Log 10 LC50 (Hs-578T): >-4.3
- Log 10 LC50 (A498): >-4.3
- Log 10 LC50 (UO-31): >-4.3
- Log 10 LC50 (NCI-H322M): >-4.3
- Log 10 LC50 (IGROV-1): >-4.3
- Log 10 LC50 (SF-295): >-4.3
- Log 10 LC50 (MCF7S): -4.54
- Log 10 LC50 (786-0): -4.58
- Log 10 LC50 (HOP-92): -4.42
- IC50 (K562 [3]): 45 nM
- Log 10 LC50 (HL-60): >-4.3
- Log 10 LC50 (LOX IMVI): -4.75
- Log 10 LC50 (EKVX): -4.73
- Log 10 LC50 (BT-549): -5.76
- Log 10 LC50 (KM12): >-4.3
- Log 10 LC50 (Malme-3M): >-4.3
- IC50 [4]: 150 nM
- Log 10 LC50 (SK-MEL-28): >-4.3
- Log 10 LC50 (NCI/ADR-RES): -4.33
- Log 10 LC50 (OVCAR-5): -4.43
- Log 10 LC50 (A549): >-4.3
- Log 10 LC50 (MDA-N): >-4.3
- Log 10 LC50 (DU-145): >-4.3
- Log 10 LC50 (HCT-15): >-4.3
- Log 10 LC50 (SW-620): >-4.3
- Log 10 LC50 [5]: >-4.3
- Log 10 LC50 (SK-MEL-5): -4.85
- Log 10 LC50 (NCI-H522): -5.53
- Log 10 LC50 (K562 [6]): >-4.3
- Log 10 LC50 (ACHN): >-4.3
- Log 10 LC50 (UACC-62): -6.49
- Log 10 LC50 (OVCAR-8): -4.69
- Log 10 LC50 (SF-539): >-4.3

- IC50 (L1210): 51000 nM
Structure (SMILES): COc1cc2cc(C(=O)Nc3cc(OCc4ccccc4)c4ccccc4c3CCCl)[nH]c2c(OC)c1OC
- IC50 [4]: > 100000 nM

Structure (SMILES): COc1cc2cc(C(=O)Nc3cc(NCc4ccccc4)c4ccccc4c3CCCl)[nH]c2c(OC)c1OC
- IC50 [4]: 5400 nM
